The source of these data is ChEMBL document CHEMBL1132147, “2-(2-Phenylcyclopropyl)imidazolines: reversed enantioselective interaction at I(1) and I(2) imidazoline receptors” (J Med Chem, 1999).

pKi: −log10 of the molar value.

In general, pKi refers to −log10 of the Ki, conventionally taken in molar units. Read a high pKi as a small Ki.

In assay [1] the target is T1, Adrenergic receptor alpha-2 (Rattus norvegicus, UniProt P22086+P19328+P22909).
T1 sequence (P22086 whole entry): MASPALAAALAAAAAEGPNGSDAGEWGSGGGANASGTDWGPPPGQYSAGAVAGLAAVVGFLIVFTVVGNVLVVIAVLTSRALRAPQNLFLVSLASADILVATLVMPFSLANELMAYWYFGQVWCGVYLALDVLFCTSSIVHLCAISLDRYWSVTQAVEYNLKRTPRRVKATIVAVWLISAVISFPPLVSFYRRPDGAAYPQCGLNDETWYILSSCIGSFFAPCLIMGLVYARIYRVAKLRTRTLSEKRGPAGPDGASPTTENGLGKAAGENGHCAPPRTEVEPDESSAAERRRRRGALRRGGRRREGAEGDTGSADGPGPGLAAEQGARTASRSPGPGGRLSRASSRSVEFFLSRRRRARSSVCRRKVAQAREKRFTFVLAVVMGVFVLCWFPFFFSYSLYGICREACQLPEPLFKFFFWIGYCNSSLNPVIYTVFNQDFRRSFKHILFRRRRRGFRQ
T1 sequence (P19328 whole entry): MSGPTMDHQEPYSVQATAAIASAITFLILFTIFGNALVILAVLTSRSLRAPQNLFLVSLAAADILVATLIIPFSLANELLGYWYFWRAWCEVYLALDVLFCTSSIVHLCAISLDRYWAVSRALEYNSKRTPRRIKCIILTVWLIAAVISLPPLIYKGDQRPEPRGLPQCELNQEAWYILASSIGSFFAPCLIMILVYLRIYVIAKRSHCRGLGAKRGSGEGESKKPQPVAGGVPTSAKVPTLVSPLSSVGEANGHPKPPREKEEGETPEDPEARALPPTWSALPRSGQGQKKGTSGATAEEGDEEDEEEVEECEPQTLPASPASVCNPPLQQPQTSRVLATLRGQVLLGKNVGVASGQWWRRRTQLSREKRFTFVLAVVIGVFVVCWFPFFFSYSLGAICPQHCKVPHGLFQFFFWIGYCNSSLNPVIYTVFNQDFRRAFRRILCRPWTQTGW
T1 sequence (P22909 whole entry): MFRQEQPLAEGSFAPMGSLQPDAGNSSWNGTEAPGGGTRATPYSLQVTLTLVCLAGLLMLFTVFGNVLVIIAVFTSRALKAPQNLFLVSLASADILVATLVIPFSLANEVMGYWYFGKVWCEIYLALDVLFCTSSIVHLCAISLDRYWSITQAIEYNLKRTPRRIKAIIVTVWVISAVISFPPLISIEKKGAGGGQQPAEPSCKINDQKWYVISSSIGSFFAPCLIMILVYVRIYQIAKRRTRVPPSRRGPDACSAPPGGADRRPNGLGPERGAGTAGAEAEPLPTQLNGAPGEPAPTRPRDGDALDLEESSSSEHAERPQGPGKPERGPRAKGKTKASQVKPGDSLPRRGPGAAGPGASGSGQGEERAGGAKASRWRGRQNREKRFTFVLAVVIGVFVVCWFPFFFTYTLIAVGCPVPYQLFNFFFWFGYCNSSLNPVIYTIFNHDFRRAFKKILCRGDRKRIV
Put plainly: Displacement of [3H]-clonidine from Alpha-2 adrenergic receptor of rat cortex membranes. The format is cell membranes, Membrane. The procedure, abridged:
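Competition binding using hydrogen oxalate salts of the compounds: [3H]clonidine on rat cortex membranes (α2) or [3H]idazoxan on rabbit kidney membranes (I2). IC50 by nonlinear regression of displacement data, converted to Ki by Cheng–Prusoff and given as pKi ± SEM.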
On the technique in general: In a radioligand displacement assay an active substance lowers the binding of a labelled ligand.

Assay [2] can be described thus: Relative binding to I2 and I1 imidazoline receptors […].
Assay [3] is described as follows: Relative binding to I2 imidazoline and alpha-2 adrenergic receptors […].
A short description of assay [4]: Displacement of [3H]idazoxan from imidazoline receptor I-2 of rabbit kidney membranes.
The target of assay [5] is Nischarin (Rattus norvegicus). Put plainly: Displacement of [125I]p-iodoclonidine from imidazoline receptor I-1 of PC12 cell membranes.

With `C(=C\c1ccccc1)/C1=NCCN1` [TRACIZOLINE], the “Log Ki” value in assay [1] is reported as -4.85; in assay [4] it was -8.72. Besides, the values for the Ratio in assay [2] and in assay [3] were 10 and 7410, respectively. Further, in assay [5], the pKi was 7.72.

With `c1ccc(C2CC2C2=NCCN2)cc1` (racemic), the entries for the “Log Ki” value in assay [1] and in assay [4] were -6.4 and -7.64, respectively.

In the case of `c1ccc(C2CC2C2=NCCN2)cc1` (stereo in doubt; 4a(+/-)) [listing 1 of 2 here], the results for the Ratio in assay [2] and in assay [3] were 7 and 33, respectively.

Consider `c1ccc(C2CC2C2=NCCN2)cc1` (stereo in doubt; 4a(+/-)) [listing 2 of 2 here], for which the “Log Ki” value in assay [1] is on record as -4.53; in assay [4], -6.05.

As to `c1ccc([C@H]2C[C@@H]2C2=NCCN2)cc1`, the entries for the “Log Ki” value in assay [1] and in assay [4] were -6.62 and -6.91, respectively.

With `c1ccc([C@@H]2C[C@H]2C2=NCCN2)cc1`, the results for the “Log Ki” value in assay [1] and in assay [4] were -6.92 and -8.22, respectively.
